According to ChEMBL document CHEMBL1134499, “Structure-activity relationships of 1,4-dihydro-(1H,4H)-quinoxaline-2,3-diones as N-methyl-D-aspartate (glycine site) receptor antagonists. 1. Heterocyclic substituted 5-alkyl derivatives” (J Med Chem, 2001):
Converted amounts (≈) assume the structure as drawn.

Assays:
Glutamate NMDA receptor = assay: Binding affinity at glycine binding site of NMDA receptor in rat cortical membranes by [3H]L-689,560 displacement.; assay type: cell membranes, Membrane
[1] = Solubility in 0.1 m aqueous D-arginine at pH 9; assay type: physicochemical
Rattus norvegicus = species on record: Rattus norvegicus; assay: Inhibition of NMDA-induced depolarizations in rat cortical wedges.; assay type: functional
Mus musculus [2] = assay: Ability to prevent NMDA-induced hyperlocomotion in the mouse following iv administration of 30 mg/kg dose; 5/9; assay type: functional
Mus musculus [3] = assay: Ability to prevent NMDA-induced hyperlocomotion in the mouse following iv administration of 20 mg/kg dose; 6/9; assay type: functional
Method in brief: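 CD1 mice (25-30 g) received NMDA 300 mg/kg sc. Test compound was given iv via a tail vein 15 min before NMDA, dissolved in buffered saline (pH 7-9) or 0.1 M aqueous D-arginine; saline-dosed controls; usually 9-10 mice per dose. Time to onset and duration of hyperlocomotion recorded up to 15 min. Score = number of animals reaching 15 min post-NMDA.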

Mus musculus [4] = assay: Ability to prevent NMDA-induced hyperlocomotion in the mouse following iv administration of 10 mg/kg dose; 2/9; assay type: functional
Mus musculus [5] = assay: Ability to prevent NMDA-induced hyperlocomotion in the mouse following iv administration of 3 mg/kg dose; 0/9; assay type: functional
Mus musculus [6] = assay: Ability to prevent NMDA-induced hyperlocomotion in the mouse following iv administration of 20 mg/kg dose; 0/6; assay type: functional
Mus musculus [7] = assay: Ability to prevent NMDA-induced hyperlocomotion in the mouse following iv administration of 20 mg/kg dose; 0/9; assay type: functional
Mus musculus [8] = assay: Ability to prevent NMDA-induced hyperlocomotion in the mouse following iv administration of 20 mg/kg dose; 1/9; assay type: functional
[9] = Solubility in water at pH 4-5; assay type: physicochemical
[10] = Solubility in 0.1 M aqueous D-arginine at pH 9
Mus musculus [11] = assay: Ability to prevent NMDA-induced hyperlocomotion in the mouse following iv administration of 3 mg/kg dose; 3/10; assay type: functional
Mus musculus [12] = assay: Ability to prevent NMDA-induced hyperlocomotion in the mouse following iv administration of 15 mg/kg dose; 3/10; assay type: functional
Mus musculus [13] = assay: Ability to prevent NMDA-induced hyperlocomotion in the mouse following iv administration of 10 mg/kg dose; 5/10; assay type: functional
Mus musculus [14] = assay: Ability to prevent NMDA-induced hyperlocomotion in the mouse following iv administration of 30 mg/kg dose; 10/10; assay type: functional

SMILES	IC50 (Glutamate NMDA receptor) [nM]	EC50 (Rattus norvegicus) [nM]	other results
Cc1ncnn1Cc1c(Cl)c(Cl)cc2nc(O)c(O)nc12	190	–	–
CCN(CC)Cc1cn(Cc2c(Cl)c(Cl)cc3nc(O)c(O)nc23)nn1	6	150	No. protected/ No.dosed (Mus musculus [7]): 0
Oc1nc2cc(Cl)c(Cl)cc2nc1O [2,3-DIHYDROXY-6,7-DICHLOROQUINOXALINE]	2000	–	–
Oc1nc2cc(Cl)c(Cl)c(Cn3cnnc3)c2nc1O	81	1090	–
CCCn1cnc(Cc2c(Cl)c(Cl)cc3nc(O)c(O)nc23)c1	4.4	350	No. protected/ No.dosed (Mus musculus [3]): 6; solubility [9]: > 10000 µg/mL
Oc1nc2cc(Cl)c(Cl)c(Cc3ccccn3)c2nc1O	30	4100	solubility [9]: < 1000 µg/mL
Cc1ncn(Cc2c(Cl)c(Cl)cc3nc(O)c(O)nc23)n1	24	640	–
C[C@@H]1CN(O)C(=O)[C@@H]1N	1200	16000	No. protected/ No.dosed (Mus musculus [14]): 10; No. protected/ No.dosed (Mus musculus [13]): 5
Oc1nc2cc(Cl)c(Cl)c(Cn3cncn3)c2nc1O	25	–	solubility [10]: < 10 µg/mL

Continued by falling IC50 (Glutamate NMDA receptor), values first:

IC50 (Glutamate NMDA receptor) [nM]	EC50 (Rattus norvegicus) [nM]	SMILES	other results
109	–	Cc1nccn1Cc1c(Cl)c(Cl)cc2nc(O)c(O)nc12	–
78	–	Cn1nnc(Cc2c(Cl)c(Cl)cc3nc(O)c(O)nc23)n1	–
23	1300	Oc1nc2cc(Cl)c(Cl)c(Cn3ccnc3)c2nc1O	–
7.6	88	CN1CCN(Cc2cn(Cc3c(Cl)c(Cl)cc4nc(O)c(O)nc34)nn2)CC1	No. protected/ No.dosed (Mus musculus [8]): 1; solubility [9]: > 10000 µg/mL
5	–	Oc1nc2cc(Cl)c(Cl)c(Cn3cccn3)c2nc1O	solubility [10]: < 10 µg/mL
4	420	CCC(c1c(Cl)c(Cl)cc2nc(O)c(O)nc12)n1cncn1 (stereo unspecified)	solubility [1]: ~1000 µg/mL (≈ 2940 µM)
3.1	90	CCC(c1c(Cl)c(Cl)cc2nc(O)c(O)nc12)n1ccnc1 (stereo unspecified)	No. protected/ No.dosed (Mus musculus [7]): 0
2.6	90	CCC(c1c(Cl)c(Cl)cc2nc(O)c(O)nc12)n1cnnc1 (stereo unspecified)	No. protected/ No.dosed (Mus musculus [2]): 5; No. protected/ No.dosed (Mus musculus [3]): 6; No. protected/ No.dosed (Mus musculus [4]): 2; solubility [1]: > 5000 µg/mL; No. protected/ No.dosed (Mus musculus [5]): 0
1.4	1100	O=c1[nH]c2cc(Cl)c(Cl)c([N+](=O)[O-])c2[nH]c1=O [LICOSTINEL]	No. protected/ No.dosed (Mus musculus [11]): 3; No. protected/ No.dosed (Mus musculus [12]): 3; No. protected/ No.dosed (Mus musculus [13]): 5
1	350	Oc1nc2cc(Cl)c(Cl)c(Cn3ccnn3)c2nc1O	–
0.75	290	CCC(c1c(Cl)c(Cl)cc2nc(O)c(O)nc12)n1ccnn1 (stereo unspecified)	No. protected/ No.dosed (Mus musculus [6]): 0; solubility [1]: < 1000 µg/mL
